Data as given in ChEMBL document CHEMBL1275559, “Complex ciprofloxacin resistome revealed by screening a Pseudomonas aeruginosa mutant library for altered susceptibility” (2008).
Activity calls are given as the source filed them.

Legend:
Pseudomonas aeruginosa [1] = test: Upregulation of putative tail fiber assembly protein in Pseudomonas aeruginosa PA0621 at MIC; assay type: functional, organism-based
Pseudomonas aeruginosa [2] = test: Upregulation of mexB gene in Pseudomonas aeruginosa PA0426 at 0.3 times MIC relative to untreated control; assay type: functional, organism-based
Method in brief: (§1)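 P. aeruginosa cells were treated with ciprofloxacin at 0.3× MIC or 1× MIC. Gene expression trend was scored relative to untreated cells.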

Pseudomonas aeruginosa [3] = test: Upregulation of hypothetical protein in Pseudomonas aeruginosa PA0634 at 0.3 times MIC; assay type: functional, organism-based; method in brief: as §1
Pseudomonas aeruginosa [4] = test: Upregulation of hypothetical protein in Pseudomonas aeruginosa PA4685 at 0.3 times MIC; assay type: functional, organism-based; method in brief: as §1
Pseudomonas aeruginosa [5] = test: Upregulation of putative sensor/response regulator hybrid in Pseudomonas aeruginosa PA1611 at 0.3 times MIC; assay type: functional, organism-based
Pseudomonas aeruginosa [6] = test: Upregulation of hypothetical protein in Pseudomonas aeruginosa PA0616 at 0.3 times MIC; assay type: functional, organism-based; method in brief: as §1
Pseudomonas aeruginosa [7] = test: Upregulation of putative tail fiber assembly protein in Pseudomonas aeruginosa PA0621 at 0.3 times MIC; assay type: functional, organism-based
Pseudomonas aeruginosa [8] = test: Upregulation of putative base plate assembly protein W in Pseudomonas aeruginosa PA0617 at MIC; assay type: functional, organism-based; method in brief: as §1
Pseudomonas aeruginosa [9] = test: Upregulation of hypothetical protein in Pseudomonas aeruginosa PA0630 at MIC; assay type: functional, organism-based; method in brief: as §1
Pseudomonas aeruginosa [10] = test: Upregulation of putative tail fiber protein in Pseudomonas aeruginosa PA0620 at 0.3 times MIC; assay type: functional, organism-based
Pseudomonas aeruginosa [11] = test: Upregulation of mutL gene in Pseudomonas aeruginosa PA4946 at MIC; assay type: functional, organism-based; method in brief: as §1
Pseudomonas aeruginosa [12] = test: Downregulation of tig gene in Pseudomonas aeruginosa PA1800 at 1 times MIC relative to untreated control; assay type: functional, organism-based; method in brief: as §1
Pseudomonas aeruginosa [13] = test: Upregulation of hypothetical protein in Pseudomonas aeruginosa PA0338 at 0.3 times MIC; assay type: functional, organism-based; method in brief: as §1
Pseudomonas aeruginosa [14] = test: Upregulation of conserved hypothetical protein in Pseudomonas aeruginosa PA0624 at 0.3 times MIC; assay type: functional, organism-based; method in brief: as §1
Pseudomonas aeruginosa [15] = test: Upregulation of putative base plate assembly protein W in Pseudomonas aeruginosa PA0617 at 0.3 times MIC; assay type: functional, organism-based; method in brief: as §1
Pseudomonas aeruginosa [16] = test: Upregulation of conserved hypothetical protein in Pseudomonas aeruginosa PA0647 at 0.3 times MIC; assay type: functional, organism-based; method in brief: as §1
Pseudomonas aeruginosa [17] = test: Upregulation of putative tail fiber protein in Pseudomonas aeruginosa PA0620 at MIC; assay type: functional, organism-based
Pseudomonas aeruginosa [18] = test: Upregulation of putative tail formation protein in Pseudomonas aeruginosa PA0626 at MIC; assay type: functional, organism-based
Pseudomonas aeruginosa [19] = test: Upregulation of putative phage base plate assembly protein in Pseudomonas aeruginosa PA0618 at MIC; assay type: functional, organism-based; method in brief: as §1
Pseudomonas aeruginosa [20] = test: Upregulation of putative phage base plate assembly protein in Pseudomonas aeruginosa PA0618 at 0.3 times MIC; assay type: functional, organism-based; method in brief: as §1
Pseudomonas aeruginosa [21] = test: Downregulation of betT1 gene in Pseudomonas aeruginosa PA5375 at 0.3 times MIC relative to untreated control
Pseudomonas aeruginosa [22] = test: Upregulation of oprM gene in Pseudomonas aeruginosa PA0427 at 1 times MIC relative to untreated control; assay type: functional, organism-based; method in brief: as §1
Pseudomonas aeruginosa [23] = test: Upregulation of hypothetical protein in Pseudomonas aeruginosa PA0338 at MIC; assay type: functional, organism-based; method in brief: as §1
Pseudomonas aeruginosa [24] = test: Upregulation of conserved hypothetical protein in Pseudomonas aeruginosa PA0647 at MIC; assay type: functional, organism-based; method in brief: as §1
Pseudomonas aeruginosa [25] = test: Upregulation of conserved hypothetical protein in Pseudomonas aeruginosa PA0613 at 0.3 times MIC after 48 hrs; assay type: functional, organism-based
Pseudomonas aeruginosa [26] = test: Upregulation of hypothetical protein in Pseudomonas aeruginosa PA4459 at MIC; assay type: functional, organism-based; method in brief: as §1
Pseudomonas aeruginosa [27] = test: Upregulation of putative phage tail sheath protein in Pseudomonas aeruginosa PA0622 at 0.3 times MIC after 48 hrs; assay type: functional, organism-based
Pseudomonas aeruginosa [28] = test: Upregulation of putative minor tail protein L in Pseudomonas aeruginosa PA0638 at MIC; assay type: functional, organism-based; method in brief: as §1
Pseudomonas aeruginosa [29] = test: Upregulation of hypothetical protein in Pseudomonas aeruginosa PA0630 at 0.3 times MIC; assay type: functional, organism-based; method in brief: as §1
Pseudomonas aeruginosa [30] = test: Upregulation of putative tail length determination protein in Pseudomonas aeruginosa PA0636 at 0.3 times MIC; assay type: functional, organism-based
Pseudomonas aeruginosa [31] = test: Downregulation of nuoG gene in Pseudomonas aeruginosa PA2642 at MIC; assay type: functional, organism-based; method in brief: as §1
Pseudomonas aeruginosa [32] = test: Upregulation of putative phage tail assembly protein in Pseudomonas aeruginosa PA0640 at MIC; assay type: functional, organism-based; method in brief: as §1
Pseudomonas aeruginosa [33] = test: Upregulation of hitB gene in Pseudomonas aeruginosa PA4688 at 0.3 times MIC; assay type: functional, organism-based; method in brief: as §1
Pseudomonas aeruginosa [34] = test: Upregulation of putative phage tail sheath protein in Pseudomonas aeruginosa PA0622 at MIC after 48 hrs; assay type: functional, organism-based
Pseudomonas aeruginosa [35] = test: Upregulation of hypothetical protein in Pseudomonas aeruginosa PA0616 at MIC; assay type: functional, organism-based; method in brief: as §1
Pseudomonas aeruginosa [36] = test: Upregulation of conserved hypothetical protein in Pseudomonas aeruginosa PA3784 at MIC after 48 hrs; assay type: functional, organism-based
Pseudomonas aeruginosa [37] = test: Downregulation of hypothetical protein in Pseudomonas aeruginosa PA3276 at 0.3 times MIC after 48 hrs; assay type: functional, organism-based
Pseudomonas aeruginosa [38] = test: Upregulation of putative tail length determination protein in Pseudomonas aeruginosa PA0636 at MIC; assay type: functional, organism-based
Pseudomonas aeruginosa [39] = test: Upregulation of conserved hypothetical protein in Pseudomonas aeruginosa PA0615 at MIC; assay type: functional, organism-based; method in brief: as §1
Pseudomonas aeruginosa [40] = test: Upregulation of ygdP gene in Pseudomonas aeruginosa PA0336 at 0.3 times MIC relative to untreated control; assay type: functional, organism-based
Pseudomonas aeruginosa [41] = test: Upregulation of putative major tail protein V in Pseudomonas aeruginosa PA0633 at 0.3 times MIC; assay type: functional, organism-based; method in brief: as §1
Pseudomonas aeruginosa [42] = test: Upregulation of putative phage tail protein in Pseudomonas aeruginosa PA0619 at MIC; assay type: functional, organism-based
Pseudomonas aeruginosa [43] = test: Upregulation of conserved hypothetical protein in Pseudomonas aeruginosa PA0613 at MIC after 48 hrs; assay type: functional, organism-based
Pseudomonas aeruginosa [44] = test: Upregulation of putative phage-related protein, tail component in Pseudomonas aeruginosa PA0641 at 0.3 times MIC; assay type: functional, organism-based
Pseudomonas aeruginosa [45] = test: Upregulation of putative tail formation protein in Pseudomonas aeruginosa PA0626 at 0.3 times MIC; assay type: functional, organism-based
Pseudomonas aeruginosa [46] = test: Upregulation of putative phage tail tube protein in Pseudomonas aeruginosa PA0623 at MIC; assay type: functional, organism-based
Pseudomonas aeruginosa [47] = test: Upregulation of hypothetical protein in Pseudomonas aeruginosa PA0736-PA0737 at 0.3 times MIC; assay type: functional, organism-based; method in brief: as §1
Pseudomonas aeruginosa [48] = test: Upregulation of hitB gene in Pseudomonas aeruginosa PA4688 at MIC; assay type: functional, organism-based; method in brief: as §1
Pseudomonas aeruginosa [49] = test: Upregulation of gidA gene in Pseudomonas aeruginosa PA5565 at MIC; assay type: functional, organism-based; method in brief: as §1
Pseudomonas aeruginosa [50] = test: Downregulation of adhA gene in Pseudomonas aeruginosa PA5427 at MIC; assay type: functional, organism-based; method in brief: as §1
Pseudomonas aeruginosa [51] = test: Upregulation of hypothetical protein in Pseudomonas aeruginosa PA0736-PA0737 at MIC; assay type: functional, organism-based; method in brief: as §1
Pseudomonas aeruginosa [52] = test: Upregulation of putative permease of ABC transporter in Pseudomonas aeruginosa PA2060 at 0.3 times MIC after 48 hrs; assay type: functional, organism-based
Pseudomonas aeruginosa [53] = test: Upregulation of putative phage-related protein, tail component in Pseudomonas aeruginosa PA0641 at MIC; assay type: functional, organism-based
Pseudomonas aeruginosa [54] = test: Upregulation of putative major tail protein V in Pseudomonas aeruginosa PA0633 at MIC; assay type: functional, organism-based; method in brief: as §1
Pseudomonas aeruginosa [55] = test: Upregulation of hypothetical protein in Pseudomonas aeruginosa PA0634 at MIC; assay type: functional, organism-based; method in brief: as §1
Pseudomonas aeruginosa [56] = test: Upregulation of possible nuclease or phosphatase in Pseudomonas aeruginosa PA3958 at 0.3 times MIC after 48 hrs; assay type: functional, organism-based
Pseudomonas aeruginosa [57] = test: Upregulation of ygdP gene in Pseudomonas aeruginosa PA0336 at 1 times MIC relative to untreated control; assay type: functional, organism-based
Pseudomonas aeruginosa [58] = test: Upregulation of conserved hypothetical protein in Pseudomonas aeruginosa PA0624 at MIC; assay type: functional, organism-based; method in brief: as §1
Pseudomonas aeruginosa [59] = test: Upregulation of putative phage tail assembly protein in Pseudomonas aeruginosa PA0640 at 0.3 times MIC; assay type: functional, organism-based; method in brief: as §1
Pseudomonas aeruginosa [60] = test: Upregulation of nuoN gene in Pseudomonas aeruginosa PA2649 at 0.3 times MIC; assay type: functional, organism-based; method in brief: as §1
Pseudomonas aeruginosa [61] = test: Upregulation of putative phage tail protein in Pseudomonas aeruginosa PA0619 at 0.3 times MIC; assay type: functional, organism-based; method in brief: as §1
Pseudomonas aeruginosa [62] = test: Upregulation of putative phage tail tube protein in Pseudomonas aeruginosa PA0623 at 0.3 times MIC; assay type: functional, organism-based
Pseudomonas aeruginosa [63] = test: Upregulation of conserved hypothetical protein in Pseudomonas aeruginosa PA0615 at 0.3 times MIC; assay type: functional, organism-based; method in brief: as §1
Pseudomonas aeruginosa [64] = test: Upregulation of conserved hypothetical protein in Pseudomonas aeruginosa PA1433 at MIC after 48 hrs; assay type: functional, organism-based
Pseudomonas aeruginosa [65] = test: Upregulation of atpB gene in Pseudomonas aeruginosa PA5560 at MIC; assay type: functional, organism-based; method in brief: as §1
Pseudomonas aeruginosa [66] = test: Upregulation of possible nuclease or phosphatase in Pseudomonas aeruginosa PA3958 at MIC after 48 hrs; assay type: functional, organism-based
Pseudomonas aeruginosa [67] = test: Downregulation of betT1 gene in Pseudomonas aeruginosa PA5375 at 0.3 times MIC relative to untreated control; assay type: functional, organism-based; method in brief: as §1
Pseudomonas aeruginosa [68] = test: Downregulation of oprF gene in Pseudomonas aeruginosa PA1777 at 1 times MIC relative to untreated control; assay type: functional, organism-based; method in brief: as §1

Measured: Activity

O=C(O)c1cn(C2CC2)c2cc(N3CCNCC3)c(F)cc2c1=O
active: all assays above
